Data taken from ChEMBL document CHEMBL4049422, “Discovery of Novel Indazole Derivatives as Orally Available β3-Adrenergic Receptor Agonists Lacking Off-Target-Based Cardiovascular Side Effects” (J Med Chem, 2017).
pEC50: −log10 of the molar value. ≈ marks a conversion by molar mass, not a printed value.

Columns and labels:
[1] = target: T1, Beta-2 adrenergic receptor (Homo sapiens, UniProt P07550); experiment: Intrinsic activity at recombinant human beta2 adrenergic receptor assessed as accumulation of cyclic AMP after 30 mins relative to isoproterenol
T1 sequence (P07550 whole entry): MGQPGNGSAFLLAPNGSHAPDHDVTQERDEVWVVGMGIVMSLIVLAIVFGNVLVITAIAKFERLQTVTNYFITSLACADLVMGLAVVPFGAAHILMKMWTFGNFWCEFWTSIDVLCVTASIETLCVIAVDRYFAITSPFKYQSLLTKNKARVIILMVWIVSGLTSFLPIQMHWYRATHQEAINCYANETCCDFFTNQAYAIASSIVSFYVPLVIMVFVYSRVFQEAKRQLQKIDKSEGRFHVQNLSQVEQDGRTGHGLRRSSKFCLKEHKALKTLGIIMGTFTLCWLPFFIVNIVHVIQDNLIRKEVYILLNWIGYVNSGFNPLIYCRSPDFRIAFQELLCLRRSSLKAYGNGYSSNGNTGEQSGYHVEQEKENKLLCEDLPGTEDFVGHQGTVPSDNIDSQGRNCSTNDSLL

[2] = target: T2, Alpha-1A adrenergic receptor (Homo sapiens, UniProt P35348); experiment: Agonist activity at recombinant human alpha1A adrenergic receptor expressed in HEK293 cells assessed as intercellular Ca mobilization by Fura-2AM dye-based fluorescence assay; format: cell-based
T2 sequence (P35348 whole entry): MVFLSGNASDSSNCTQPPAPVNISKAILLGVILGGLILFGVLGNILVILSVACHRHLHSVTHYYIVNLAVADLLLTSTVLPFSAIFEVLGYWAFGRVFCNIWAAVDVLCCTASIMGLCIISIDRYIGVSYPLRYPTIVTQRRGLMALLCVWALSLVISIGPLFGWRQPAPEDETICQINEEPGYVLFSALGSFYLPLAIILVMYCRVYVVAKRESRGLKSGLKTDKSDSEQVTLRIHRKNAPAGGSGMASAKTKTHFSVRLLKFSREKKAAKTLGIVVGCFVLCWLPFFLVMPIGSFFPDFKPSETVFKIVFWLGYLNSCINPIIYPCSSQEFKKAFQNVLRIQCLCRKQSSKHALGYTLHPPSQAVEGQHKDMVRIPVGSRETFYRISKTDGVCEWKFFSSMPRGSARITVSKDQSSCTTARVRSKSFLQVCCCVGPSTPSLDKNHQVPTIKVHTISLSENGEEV

[3] = Solubility of the compound at pH 6.8 buffer solution after 18 hrs by HPLC analysis; format: physicochemical
CYP2C9 = CYP2C9 (Homo sapiens, UniProt P11712); experiment: Inhibition of CYP2C9 (unknown origin) at 10 uM relative to control; format: ADME
CYP2C9, sequence (P11712 whole entry): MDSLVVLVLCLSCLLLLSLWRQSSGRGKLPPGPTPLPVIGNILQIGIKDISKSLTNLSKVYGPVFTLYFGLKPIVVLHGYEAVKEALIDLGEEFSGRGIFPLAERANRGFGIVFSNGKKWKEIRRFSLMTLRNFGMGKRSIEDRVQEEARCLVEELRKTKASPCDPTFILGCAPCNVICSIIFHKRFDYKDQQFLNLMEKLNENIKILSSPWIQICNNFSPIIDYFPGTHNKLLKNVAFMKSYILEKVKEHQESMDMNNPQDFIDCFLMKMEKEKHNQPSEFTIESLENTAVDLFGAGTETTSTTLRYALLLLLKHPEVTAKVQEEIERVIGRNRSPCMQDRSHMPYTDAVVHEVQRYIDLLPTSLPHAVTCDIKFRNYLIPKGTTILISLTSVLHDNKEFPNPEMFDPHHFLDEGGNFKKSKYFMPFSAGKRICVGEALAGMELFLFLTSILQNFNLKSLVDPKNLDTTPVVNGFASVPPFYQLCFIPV

[4] = AUC in Sprague-Dawley rat at 5 mg/kg, po by LC-MS/MS analysis; format: ADME, organism-based; conditions: in vivo
Procedure, shortened: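 Male Sprague-Dawley rats (n = 2 or 3) dosed orally at 5 mg/kg in saline or water (5 mL/kg). Blood taken from the subclavian vein at 0.5, 1, 2, 4, 6 and 8 h; plasma separated by centrifugation, stored at -20 °C, and drug levels measured by LC-MS/MS. Values are mean ± SD (n = 3) or the average of two experiments.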

[5] = target: T3, Alpha-1B adrenergic receptor (Homo sapiens, UniProt P35368); experiment: Agonist activity at recombinant human alpha1B adrenergic receptor expressed in HEK293 cells after 6 hrs by NFAT-luciferase reporter gene assay; format: cell-based
T3 sequence (P35368 whole entry): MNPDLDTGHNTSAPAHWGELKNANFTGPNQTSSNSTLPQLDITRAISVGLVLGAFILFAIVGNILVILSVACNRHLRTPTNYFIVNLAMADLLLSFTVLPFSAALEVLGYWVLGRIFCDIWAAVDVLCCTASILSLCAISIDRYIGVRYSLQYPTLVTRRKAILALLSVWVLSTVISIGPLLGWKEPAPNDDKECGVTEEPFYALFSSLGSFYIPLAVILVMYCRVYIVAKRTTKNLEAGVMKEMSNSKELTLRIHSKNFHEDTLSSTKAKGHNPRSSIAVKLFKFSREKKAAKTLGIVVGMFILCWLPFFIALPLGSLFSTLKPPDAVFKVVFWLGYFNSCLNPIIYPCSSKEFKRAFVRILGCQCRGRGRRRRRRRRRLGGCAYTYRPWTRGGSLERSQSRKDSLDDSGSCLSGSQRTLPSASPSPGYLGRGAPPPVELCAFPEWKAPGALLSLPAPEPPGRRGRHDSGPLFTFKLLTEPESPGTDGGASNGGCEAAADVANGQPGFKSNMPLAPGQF

[6] = target: Beta-3 adrenergic receptor (Homo sapiens, UniProt P13945); experiment: Agonist activity at recombinant human beta3 adrenergic receptor expressed in CHO cells assessed as accumulation of cyclic AMP after 30 mins; format: cell-based
Beta-3 adrenergic receptor, sequence (P13945 whole entry): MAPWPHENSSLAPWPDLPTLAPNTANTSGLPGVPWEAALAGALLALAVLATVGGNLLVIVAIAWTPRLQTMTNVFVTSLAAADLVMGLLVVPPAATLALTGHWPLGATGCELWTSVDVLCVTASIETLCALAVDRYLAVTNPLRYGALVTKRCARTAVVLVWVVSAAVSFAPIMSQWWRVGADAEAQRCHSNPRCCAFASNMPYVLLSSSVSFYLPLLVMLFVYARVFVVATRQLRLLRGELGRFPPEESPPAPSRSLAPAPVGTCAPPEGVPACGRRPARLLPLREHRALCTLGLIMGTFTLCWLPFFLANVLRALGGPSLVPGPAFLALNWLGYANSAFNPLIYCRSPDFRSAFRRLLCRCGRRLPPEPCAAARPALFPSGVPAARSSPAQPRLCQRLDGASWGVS

[7] = target: Beta-1 adrenergic receptor (Homo sapiens, UniProt P08588); experiment: Intrinsic activity at recombinant human beta1 adrenergic receptor assessed as accumulation of cyclic AMP after 30 mins relative to isoproterenol; conditions: 0.5 h
Beta-1 adrenergic receptor, sequence (P08588 whole entry): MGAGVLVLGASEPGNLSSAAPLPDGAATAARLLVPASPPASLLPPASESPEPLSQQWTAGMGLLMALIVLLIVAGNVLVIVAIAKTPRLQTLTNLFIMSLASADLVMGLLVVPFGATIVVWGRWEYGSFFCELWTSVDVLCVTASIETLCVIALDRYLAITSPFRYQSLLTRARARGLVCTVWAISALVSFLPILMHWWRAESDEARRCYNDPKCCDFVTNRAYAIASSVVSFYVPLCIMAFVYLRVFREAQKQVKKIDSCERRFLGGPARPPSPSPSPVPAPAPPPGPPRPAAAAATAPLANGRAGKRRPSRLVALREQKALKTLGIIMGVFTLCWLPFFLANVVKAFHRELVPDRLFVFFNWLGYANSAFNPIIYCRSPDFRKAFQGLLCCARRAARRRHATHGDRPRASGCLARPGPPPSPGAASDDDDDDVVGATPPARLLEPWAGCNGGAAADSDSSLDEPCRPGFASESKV

[8] = target: T1, Beta-2 adrenergic receptor; experiment: Agonist activity at recombinant human beta2 adrenergic receptor expressed in CHO cells assessed as accumulation of cyclic AMP after 30 mins; format: cell-based
[9] = target: Adrenoceptor beta 3 (Callithrix jacchus) (UniProt F6XZF4); experiment: Agonist activity at beta3 adrenergic receptor in marmoset urinary bladder smooth muscle strips assessed as induction of KCl-precontracted muscle relaxation treated every 20 mins
Adrenoceptor beta 3 (Callithrix jacchus), sequence (F6XZF4 as listed by the source): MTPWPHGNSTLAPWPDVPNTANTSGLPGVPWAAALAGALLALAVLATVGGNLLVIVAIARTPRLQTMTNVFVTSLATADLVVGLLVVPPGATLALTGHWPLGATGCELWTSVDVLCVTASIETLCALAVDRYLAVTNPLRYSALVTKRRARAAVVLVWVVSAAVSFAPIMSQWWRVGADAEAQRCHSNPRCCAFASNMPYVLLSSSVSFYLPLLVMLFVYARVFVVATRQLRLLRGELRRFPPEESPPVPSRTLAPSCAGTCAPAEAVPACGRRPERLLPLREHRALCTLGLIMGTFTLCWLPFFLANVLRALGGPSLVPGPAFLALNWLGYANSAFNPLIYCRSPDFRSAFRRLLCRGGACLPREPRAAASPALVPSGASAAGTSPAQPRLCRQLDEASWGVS

CYP2C8 = target: T4, CYP2C8 (Homo sapiens, UniProt P10632); experiment: Inhibition of CYP2C8 (unknown origin) at 10 uM relative to control; format: ADME
T4 sequence (P10632 whole entry): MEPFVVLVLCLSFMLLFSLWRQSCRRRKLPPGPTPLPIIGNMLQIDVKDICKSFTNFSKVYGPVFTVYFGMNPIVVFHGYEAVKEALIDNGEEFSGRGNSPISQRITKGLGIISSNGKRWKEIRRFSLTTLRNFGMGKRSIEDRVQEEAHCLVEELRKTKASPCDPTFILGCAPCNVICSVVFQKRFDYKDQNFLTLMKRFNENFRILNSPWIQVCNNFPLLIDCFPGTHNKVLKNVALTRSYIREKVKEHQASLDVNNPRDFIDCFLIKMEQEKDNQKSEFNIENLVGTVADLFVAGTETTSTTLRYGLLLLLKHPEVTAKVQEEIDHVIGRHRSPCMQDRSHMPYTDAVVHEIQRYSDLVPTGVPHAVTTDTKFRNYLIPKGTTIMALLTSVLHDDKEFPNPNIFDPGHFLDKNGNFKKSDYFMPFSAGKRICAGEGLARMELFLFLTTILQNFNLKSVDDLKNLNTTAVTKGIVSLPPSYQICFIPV

[10] = target: T5, Alpha-1D adrenergic receptor (Homo sapiens, UniProt P25100); experiment: Agonist activity at recombinant human alpha1D adrenergic receptor expressed in HEK293 cells after 6 hrs by NFAT-luciferase reporter gene assay; format: cell-based
T5 sequence (P25100 whole entry): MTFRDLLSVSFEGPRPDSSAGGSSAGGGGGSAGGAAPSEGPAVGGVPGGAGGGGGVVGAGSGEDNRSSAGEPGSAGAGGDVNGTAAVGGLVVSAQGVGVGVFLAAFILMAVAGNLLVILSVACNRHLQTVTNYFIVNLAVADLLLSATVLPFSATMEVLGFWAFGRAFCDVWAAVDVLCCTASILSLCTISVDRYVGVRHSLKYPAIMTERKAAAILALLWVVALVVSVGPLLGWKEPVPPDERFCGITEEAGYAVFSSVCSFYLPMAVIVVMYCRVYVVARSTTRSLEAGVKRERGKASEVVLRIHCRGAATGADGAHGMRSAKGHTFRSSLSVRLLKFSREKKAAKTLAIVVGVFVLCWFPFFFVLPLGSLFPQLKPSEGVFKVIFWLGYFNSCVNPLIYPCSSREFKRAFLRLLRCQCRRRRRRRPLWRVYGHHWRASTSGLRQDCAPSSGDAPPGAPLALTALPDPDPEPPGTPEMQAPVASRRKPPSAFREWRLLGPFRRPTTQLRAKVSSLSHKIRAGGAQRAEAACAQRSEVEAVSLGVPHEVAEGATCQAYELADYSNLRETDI

- Emax at 0.5 h [1]: 4%
- pEC50 [2]: < 5.00
- solubility at 18 h [3]: 278 µM (≈ 124 µg/mL)
- inhibition at 10 µM (CYP2C9): < 34%
- AUC [4]: 312 ng·h/mL
- pEC50 [5]: < 5.00
- pEC50 [6]: 7.74
- Intrinsic activity [7]: 4%
- pEC50 [8]: < 5.00
- Activity [9]: Dose-dependent effect
- inhibition at 10 µM (CYP2C8): < 34%
- pEC50 [10]: < 5.00
Structure (SMILES): Cc1n[nH]c2cc(OCCNC[C@H](O)c3cccc(NS(=O)(=O)C4CCC4)c3)ccc12
